In publication PMC4618315 (Nature, 2015):
Where a chain is given by its changes, count along the chain named.

Assays:
Format in all cases: binding
rGLUT5 Q166E = biological target: T1, rGLUT5 Q166E (Rattus norvegicus, UniProt P43427, A285T/N50Y/Q166E/T452S); assay: Tryptophan fluorescence quenching of purified rat GLUT5 Q166E mutant; details: rGLUT5 Q166E relative to WT; 40 mM sugar
T1 sequence (P43427 with tags, fused parts or gaps N50Y/Q166E/A285T/T452S): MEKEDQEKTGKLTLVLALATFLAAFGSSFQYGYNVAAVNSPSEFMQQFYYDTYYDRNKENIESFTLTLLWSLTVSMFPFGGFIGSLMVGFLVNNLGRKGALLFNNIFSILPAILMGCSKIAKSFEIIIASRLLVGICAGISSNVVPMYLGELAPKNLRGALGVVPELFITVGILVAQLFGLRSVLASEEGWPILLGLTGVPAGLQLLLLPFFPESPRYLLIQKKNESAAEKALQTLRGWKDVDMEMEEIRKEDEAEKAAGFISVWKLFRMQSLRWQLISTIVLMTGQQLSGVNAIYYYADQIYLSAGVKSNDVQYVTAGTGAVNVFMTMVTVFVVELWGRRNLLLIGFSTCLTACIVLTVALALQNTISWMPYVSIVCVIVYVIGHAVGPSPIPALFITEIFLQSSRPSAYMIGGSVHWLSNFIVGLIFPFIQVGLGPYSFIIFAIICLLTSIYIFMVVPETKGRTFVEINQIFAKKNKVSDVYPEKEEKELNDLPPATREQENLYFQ
Method in brief: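 Deglycosylated N50Y rat background carried the Q166E mutation, made by PCR mutagenesis and purified as WT (Ni-NTA, SEC in DDM). Protein was used at 0.06 mg/ml in 20 mM Tris pH 7.5, 150 mM NaCl, 0.03% DDM, with or without 5 mM HgCl2 pre-incubation. Single 40 mM D-fructose or D-glucose additions, or increasing D-glucose, were incubated 2 min at room temperature. Readout: excitation 295 nm, 338 nm emission peak; triplicate.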

bovine GLUT5 = biological target: T2, bovine GLUT5 (Bos taurus, UniProt P58353, N51A)
T2 sequence (P58353 with tags, fused parts or gaps N51A): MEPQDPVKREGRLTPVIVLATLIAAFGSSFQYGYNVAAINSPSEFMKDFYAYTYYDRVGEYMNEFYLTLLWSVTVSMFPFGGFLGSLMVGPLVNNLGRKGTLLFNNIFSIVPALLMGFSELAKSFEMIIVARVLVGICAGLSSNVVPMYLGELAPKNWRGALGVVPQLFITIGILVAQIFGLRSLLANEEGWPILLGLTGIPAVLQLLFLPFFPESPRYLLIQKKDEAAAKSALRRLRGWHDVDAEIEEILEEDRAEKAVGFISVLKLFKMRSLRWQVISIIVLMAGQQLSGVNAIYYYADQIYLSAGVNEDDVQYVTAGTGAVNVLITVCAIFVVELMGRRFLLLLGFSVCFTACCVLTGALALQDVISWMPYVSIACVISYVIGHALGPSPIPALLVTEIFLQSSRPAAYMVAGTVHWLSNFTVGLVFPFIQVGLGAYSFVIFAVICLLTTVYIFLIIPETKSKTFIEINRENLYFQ
Method in brief: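 Bovine construct (residues 1–473 of 501, N51A deglycosylation) was expressed in S. cerevisiae, solubilised in 1% DDM and bound to Ni-NTA. It was TEV-cleaved and run on SEC in 10 mM Tris-HCl pH 7.5, 150 mM NaCl, 0.09% UDMβ. D-fructose was added sequentially, with 2 min room-temperature incubation after each addition. Trp fluorescence: excitation 295 nm, emission 338 nm.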

[1] = biological target: T3, rGLUT5 (rat GLUT5 deglycosylation mutant N50Y, "WT") (Rattus norvegicus, UniProt P43427, A285T/N50Y/T452S); assay: Tryptophan fluorescence quenching of purified rat GLUT5 WT
T3 sequence (P43427 with tags, fused parts or gaps N50Y/A285T/T452S): T1 sequence (P43427 with tags, fused parts or gaps N50Y/Q166E/A285T/T452S) with E166Q

[2] = biological target: T4, rGLUT5 with a single tryptophan residue (W419) (Rattus norvegicus, UniProt P43427, N50Y/W191F/W239F/W265F/W275F/W338F/W370F/W70F); assay: Tryptophan fluorescence quenching of rat GLUT5 single tryptophan; details: 40 mM sugar
T4 sequence (P43427 with tags, fused parts or gaps N50Y/W70F/W191F/W239F/W265F/W275F/A285T/W338F/W370F/T452S): T1 sequence (P43427 with tags, fused parts or gaps N50Y/Q166E/A285T/T452S) with W70F, E166Q, W191F, W239F, W265F, W275F, W338F, W370F
Method in brief: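 Single-Trp rat protein (N50Y plus W70F, W191F, W239F, W265F, W275F, W338F, W370F) was used at 0.06 mg/ml in 20 mM Tris pH 7.5, 150 mM NaCl, 0.03% DDM, with or without 5 mM HgCl2. Sugars were each added at 40 mM final; D-fructose was also added sequentially up to 40 mM. After 2 min at room temperature: excitation 295 nm, emission 338 nm. Kd by non-linear regression; triplicate.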

Compound | sugar binding (in words) (rGLUT5 Q166E) | Kd (bovine GLUT5) [mM] | Kd ([1]; Kd, purified rGLUT5 WT (N50Y) in DDM, excitation 295 nm, emission 338 nm, n = 3) [mM] | quenching of tryptophan fluorescence (in words) ([1]; addition of sugar (40 mM) to rGLUT5) | tryptophan quenching (in words) [2]
O=C(CO)[C@@H](O)[C@H](O)[C@H](O)CO [D-fructose] | clearly weakens | 5.5 ± 0.6 | 6 to 9 | strong quenching | –
O=C[C@H](O)[C@@H](O)[C@@H](O)[C@H](O)CO [D-galactose] | – | – | – | – | No tryptophan quenching
OC[C@H]1OC(O)[C@H](O)[C@@H](O)[C@@H]1O (stereo partly drawn) [D-glucose] | robust binding | – | – | – | No tryptophan quenching
O=C(CO)[C@H](O)[C@@H](O)[C@@H](O)CO [L-fructose, reference compound] | – | – | – | – | No tryptophan quenching
